This is an account of results in ChEMBL document CHEMBL1287649, “Synthesis and anti-tubercular and antimicrobial activities of some 2r,4c-diaryl-3-azabicyclo[3.3.1]nonan-9-one N-isonicotinoylhydrazone derivatives” (2010).

Assay [1] concerns Mycobacterium tuberculosis. As to the kind of experiment: Antitubercular activity against isoniazid-resistant Mycobacterium tuberculosis assessed as reduction of relative light unit at 1 ug/ml after 72 hrs by luciferase reporter phage assay relative to control. The assay is classed as functional. Set-up: scale not given: the % may be the effect or the level left. The essentials: (§1)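 Luciferase reporter phage assay. Luminescence (RLU) integrated for 10 s on a luminometer, in duplicate per sample and averaged. Percent RLU reduction calculated against untreated control. Run repeated if the control mean RLU was below 1000.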
In general terms: In a reporter assay the amount or activity of a reporter protein is the signal.

Assay [2] concerns Mycobacterium tuberculosis. Nature of the assay: Antitubercular activity against isoniazid-resistant Mycobacterium tuberculosis assessed as reduction of relative light unit at 2 ug/ml after 72 hrs by luciferase reporter phage assay relative to control. The assay is classed as functional. Set-up: scale not given: the % may be the effect or the level left. The essentials: as §1

For `O=C(N/N=C1\C2CCCC1[C@H](c1ccc(Cl)cc1)N[C@@H]2c1ccc(Cl)cc1)c1ccncc1`, the Activity in assay [1] was determined as 63.61%; in assay [2], 73.28%.

With `O=C(N/N=C1\C2CCCC1[C@H](c1ccccc1)N[C@@H]2c1ccccc1)c1ccncc1`, the results for the Activity in assay [1] and in assay [2] were 69.6% and 77.52%, respectively.

`Cc1ccc([C@H]2N[C@@H](c3ccc(C)cc3)C3CCCC2/C3=N\NC(=O)c2ccncc2)cc1`: the Activity in assay [1] worked out at 62.3%; in assay [2], 71.07%.

Take `COc1ccc([C@H]2N[C@@H](c3ccc(OC)cc3)C3CCCC2/C3=N\NC(=O)c2ccncc2)cc1`: the Activity in assay [1] is 67.07%; in assay [2], 74.19%.

In the case of `O=C(N/N=C1\C2CCCC1[C@H](c1ccc(F)cc1)N[C@@H]2c1ccc(F)cc1)c1ccncc1`, the Activity in assay [1] came out at 67.63%; in assay [2], 75.08%.

As to `COc1cccc([C@H]2N[C@@H](c3cccc(OC)c3)C3CCCC2/C3=N\NC(=O)c2ccncc2)c1`, the Activity in assay [1] turned out to be 69.18%; in assay [2] it was 78.33%.

Turning to `O=C(N/N=C1\C2CCCC1[C@H](c1cccc(Cl)c1)N[C@@H]2c1cccc(Cl)c1)c1ccncc1`, the Activity in assay [1] is 65.42%; in assay [2], 75.83%.

With `NNC(=O)c1ccncc1` [ISONIAZID], the Activity in assay [1] worked out at 89.65%; in assay [2], 95.85%.
